Source: PubChem BioAssay
Not all results are given here.
PGC1a Ac signal – raises PGC1a acetylation signal in U2OS cells; U2OS PGC1a acetylation AlphaScreen, overnight; activation, % at 15.6 µM; actives 0.21% (n = 350,000); AID 651723;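 active means every replicate reaching activation of at least 50%, whatever the mean replicate activation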;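 further: hits raise the AlphaScreen acetylation signal above neutral controls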
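detection = AlphaScreen lysate read | assay system = U2OS cells expressing flag-PGC1a plus GCN5 | input = 7000 cells/well | dosing = one concentration | times = compound overnight at 37 °C, each detection step 1 h RT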
G6PC hep suppr – hepatocyte G6PC expression change via PGC-1a acetylation activation; shares compounds with PGC1a Ac signal; primary mouse hepatocytes, G6PC mRNA qPCR, forskolin; G6PC suppression (normalized activity, % of positive control; higher = more suppression), % at 26 µM; 240 tested, under 10 active; AID 743463;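 active means dose curves showing G6PC suppression whose half-maximal dose is at most twice the top valid dose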;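 further: G6PC expression relative to GAPDH housekeeping gene as delta delta Ct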
PCK1 hep suppr – hepatocyte PCK1 expression change via PGC-1a acetylation activation | shares compounds with PGC1a Ac signal | primary mouse hepatocytes, PCK1 mRNA qPCR, forskolin-stimulated | PCK1 expression decrease, unspecified at 26 µM | 230 tested, under 10 active | AID 743465;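 active means compounds lowering PCK1 expression whose fitted half-maximal concentration is at most twice the top tested dose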;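 further: higher delta delta Ct means lower PCK1 expression so positive values indicate hits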
Hep PGC-1a down – PGC-1a acetylation activators affecting PGC-1a expression in hepatocytes | shares compounds with PGC1a Ac signal | primary mouse hepatocytes, PGC-1a mRNA qPCR, forskolin; top dose 26 µM | max activity (PGC-1a expression decrease), % | 240 tested, under 10 active;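 active means compound lowering PGC-1a expression with fitted half-maximal concentration at most twice its top tested dose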
A number is an active result; – = inactive.

SMILES | PGC1a Ac signal | others
CCC1(CC)C(=O)C=CNC1=O | –
CCOC(=O)CNC(=O)N1Cc2ccc(Br)cc2-n2nncc2C1 | –
CC(=O)OCC12CC(OC(=O)CC(C)C)C(C)=CC1OC1C(O)C(OC(C)=O)C2(C)C12CO2 (stereo unspecified) | –
CNCC(=O)c1ccc(O)c(O)c1 | –
Cc1ccc(N2C(=O)NC(=O)/C(=C/c3ccoc3)C2=O)cc1 | –
C=C1C(=O)OC2CC3(C)OC3C3OC3C3=CC(OC3=O)C12 (stereo unspecified) | 85.2
O=c1c2ccccc2nc(/C=C/c2ccc([N+](=O)[O-])o2)n1-c1ccc(O)cc1 | 143.6
CC1CC(C)CC(C)C(O)C(C#N)=CC=CCC(C2CCCC2C(=O)O)OC(=O)CC(O)C(C)C1 (stereo unspecified) | –
O=c1[nH]c2ccccc2n1C1CCN(C(c2cc3ccccc3o2)c2nnnn2Cc2ccccc2)CC1 (stereo unspecified) | –
CC(=O)OC1CC(OC2C(O)CC(OC3C(O)CC(OC4CCC5(C)C(CCC6C5CCC5(C)C(C7=CC(=O)OC7)C(O)CC65O)C4)OC3C)OC2C)OC(C)C1OC1OC(CO)C(O)C(O)C1O (stereo unspecified) | –
N#Cc1ccccc1NC(=O)CN1CC=C(c2ccccc2)CC1 | –
C=C1C(=O)OC2CC3(C)OC3CCC(C)=CC(OC(C)=O)C12 (stereo unspecified) | 117.7
COc1ccc(C(c2nnnn2C2CCCCC2)N2CCC3(CC2)C(=O)NCN3c2ccccc2)cc1 (stereo unspecified) | 120.3
CCCN(CCC)[C@@H]1CCc2cccc(O)c2C1 | –
O=[N+]([O-])c1ccc(N2CCOCC2)c2c1no[n+]2[O-] | –
O=C1/C(=C/c2ccccc2)C[C@@]2(O)[C@H]3Cc4ccc(O)c5c4[C@@]2(CCN3CC2CC2)C1O5 (stereo partly specified) | –
O=C1NC2C(=CC(O)C(O)C2O)c2cc3c(c(O)c21)OCO3 (stereo unspecified) | –
CNC(=O)c1cccn(Cc2ccc(C(F)(F)F)cc2)c1=O | 68.0
COc1ccc(C(c2ccc(OC)cc2)C(Cl)(Cl)Cl)cc1 | 93.4
C=C1C(=O)O[C@@H]2C[C@@H](C)[C@H]3C=CC(=O)[C@]3(O)C[C@@H]12 | 79.2
NC1C2CN3CCN(C2)CC1(c1ccccc1)C3 (stereo unspecified) | –
CN1C2CCC1/C(=C/c1ccccn1)C(=O)/C2=C\c1ccccn1 | –
COC(=O)C1C2c3ccccc3OC1(C)N=c1s/c(=C/c3cn(C)nc3C)c(=O)n12 (stereo unspecified) | –
CC(=O)OC1CC2(O)C3CCC4CC(O)CCC4(C)C3CCC2(C)C1C1=CC(=O)OC1 (stereo unspecified) | –
CC(C)Oc1cccnc1N(C)C1CCN(Cc2ccccc2)CC1 | –
SMILES | PGC1a Ac signal | others
CCN(CC)c1ccc(N=Cc2c(O)n(-c3ccc(OC)cc3)c(=O)[nH]c2=O)cc1 | –
O=C1CSC2N1CCNC21CCCCC1 (stereo unspecified) | –
COCCCn1c(N)c(C(=O)Nc2ccccc2)c2nc3ccccc3nc21 | 51.3
C[C@H]1CCC/C=C/[C@@H]2C[C@H](O)C[C@H]2[C@@H](O)/C=C/C(=O)O1 | –
CC1=CC(=C2C(=O)NC(=S)NC2=O)C=C(C(F)(F)F)N1Cc1ccccc1 | –
CC1=CC(=O)C2=C(C)C[C@H](O)[C@@H]3[C@H](OC(=O)[C@H]3C)[C@@H]12 | –
C[C@]12CC[C@H]3[C@@H](CC[C@]4(O)C[C@@H](O)CC[C@]34C=O)[C@@]1(O)CC[C@@H]2C1=CC(=O)OC1 | –
CC(C)(O)/C=C/C(=O)[C@](C)(O)C1[C@H](O)C[C@@]2(C)C3CC=C4C(C[C@H](O)[C@@H](O)C4(C)C)[C@]3(C)C(=O)C[C@]12C (stereo partly specified) | –
CCc1ccc(N2C(=O)NC(=O)/C(=C\C=C\c3ccco3)C2=O)cc1 | 113.6
COc1ccc(-n2c(O)c(C=NCCCn3ccnc3)c(=O)[nH]c2=O)cc1 | 68.3
C[C@H]1C[C@@H](C)C(=O)[C@@H]([C@H](O)CC2CC(=O)NC(=O)C2)C1 | –
COc1ccc(OC(=O)N(C)C[C@H]2OCc3ccccc3-c3c(n(C)c4ccccc34)C(=O)N([C@H](C)CO)C[C@H]2C)cc1 | 172.5 | G6PC hep suppr=–;PCK1 hep suppr=–;Hep PGC-1a down=–
